From ChEMBL document CHEMBL5036367, “The BASHY Platform Enables the Assembly of a Fluorescent Bortezomib-GV1001 Conjugate” (ACS Med Chem Lett, 2022)

Assays:
[1] = tested on: HT-29; assay: Cytotoxicity against human HT-29 cells assessed as reduction in cell viability incubated for 24 hrs by MTT assay; format: functional, cell-based; settings: HT-29, 24 h
[2] = Stability of compound in ammonium acetate assessed as half life at pH 7; format: physicochemical
[3] = tested on: HeLa; assay: Cytotoxicity against oleic acid-induced human HeLa cells assessed as reduction in cell viability incubated for 24 hrs by MTT assay; format: functional, cell-based
[4] = tested on: HeLa; assay: Cytotoxicity against human HeLa cells assessed as reduction in cell viability incubated for 24 hrs by MTT assay; format: functional, cell-based
[5] = Drug uptake in lysosomes of human HT-29 cells assessed as accumulation in lipid droplets by LysoTracker Red and Nile red staining based confocal microscopic analysis; format: ADME, cell-based
Outline: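 HT-29 cells were imaged by confocal fluorescence microscopy using the compound's own fluorescence. Co-staining was with LysoTracker Deep Red for lysosomes and Nile Red for lipid droplets. Colocalization was expressed as the Pearson's correlation coefficient.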

| SMILES | IC50 [1] | half-life [2] | IC50 [3] | IC50 [4] | Drug uptake [5] |
| --- | --- | --- | --- | --- | --- |
| COc1ccc2c(c1)O[B-]1([C@H](CC(C)C)NC(=O)[C@@H](Cc3ccccc3)NC(=O)c3cnccn3)OC(=O)C(c3ccccc3)=N[N+]1=C2c1ccccc1 (stereo partly specified) | 450 nM | – | – | – | – |
| CCC1=[N+]2N=C(c3ccccc3)C(=O)O[B-]2([C@H](CC(C)C)NC(=O)[C@@H](Cc2ccccc2)NC(=O)c2cnccn2)Oc2cc(OC)ccc21 (stereo partly specified) | 19.5 nM | 13 h | > 200 nM | 134 nM | Active |
| CC(C)C[C@H](NC(=O)[C@H](Cc1ccccc1)NC(=O)c1cnccn1)B(O)O [BORTEZOMIB] | 3.2 nM | – | > 200 nM | 20 nM | – |
| COc1cccc2c1C(=O)c1c(O)c3c(c(O)c1C2=O)C[C@@](O)(C(=O)CO)C[C@@H]3O[C@H]1C[C@H](N)[C@H](O)[C@H](C)O1 [DOXORUBICIN] | – | – | > 1000 nM | 90 nM | – |
| CC[C@H](C)[C@H](NC(=O)[C@H](Cc1ccccc1)NC(=O)[C@H](CCCNC(=N)N)NC(=O)[C@H](CC(C)C)NC(=O)[C@H](CCCNC(=N)N)NC(=O)[C@H](CO)NC(=O)[C@@H](NC(=O)[C@H](CC(C)C)NC(=O)[C@H](CC(C)C)NC(=O)[C@H](C)NC(=O)[C@@H]1CCCN1C(=O)[C@H](CCCNC(=N)N)NC(=O)[C@H](C)NC(=O)[C@@H](N)CCC(=O)O)[C@@H](C)O)C(=O)N1CCC[C@H]1C(=O)N[C@@H](CCCCN)C(=O)N[C@H](CSC1CC(=O)N(CCC(=O)NCCOCCOCCOCCOCCC(=O)NCCC(=O)N2Cc3ccccc3-c3c(nnn3CCOCCOCCOCCOc3ccc4c(c3)O[B-]3([C@@H](CC(C)C)NC(=O)[C@@H](Cc5ccccc5)NC(=O)c5cnccn5)OC(=O)C(c5ccccc5)=N[N+]3=C4c3ccccc3)-c3ccccc32)C1=O)C(=O)O (stereo partly specified) | 100 nM | – | – | – | Not Active |
| CCC1=[N+]2N=C(c3ccccc3)C(=O)O[B-]2(c2ccccc2)Oc2cc(OC)ccc21 (stereo unspecified) | – | – | – | – | Active |
| CCc1c2c(nc3ccc(O)cc13)-c1cc3c(c(=O)n1C2)COC(=O)[C@]3(O)CC [7-ETHYL-10-HYDROXYCAMPTOTHECIN] | – | – | > 1000 nM | 349 nM | – |
